Compound activity (PubChem)
ADAM10 inh – inhibits human ADAM10 | hit rate 0.62% among 370,000 | inhibition, % at 7 µM | AID 720582 | recombinant ADAM10, EDANS/DABCYL FRET peptide cleavage, 3 h | O14672;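 active means inhibition above a per-campaign cutoff equal to the mean of compounds falling between control-based bounds plus 3 SD, cut at about 20% in these data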;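 further: 0% = DMSO wells while the 100% control is not disclosed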
PLCg1 inh – PLC-gamma1 (human) inhibition, primary screen; AID 720700; inhibition, % at 12.2 µM; hit rate 0.84% among 370,000; P19174; purified PLC-gamma1, fluorogenic substrate, fluorescence; in the data active means inhibition above about 9.5%
TbMetRS inhib – Trypanosoma brucei MetRS inhibition. purified T. brucei MetRS, ATP depletion, Kinase-Glo luminescence. inhibition, % at 11.9 µM. hit rate 0.4% among 360,000. AID 624268;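 active means inhibition above a per-plate cutoff of the control wells' mean inhibition plus 3 SD, cut at about 5.5% in these data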;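 further: 0% = DMSO wells median and 100% = median of wells with control inhibitor compound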
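Test system – parasite MetRS enzyme · Reagent – substrates ATP, L-methionine and bulk Escherichia coli tRNA · Doses – 11.9 µM compound single dose, 0.9% DMSO · Times – 15 min enzyme-compound preincubation, 2 h reaction, 10 min detection, 25 °C · Signal – Kinase-Glo luminescence, ATP depletion format · Controls – DMSO-only wells as low control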
PLCb3 inh – PLC-beta3 (human) inhibition, primary screen; Purified PLC-beta3, fluorogenic substrate, fluorescence; inhibition, % at 12.2 µM; hit rate 0.18% among 370,000; in the data active means inhibition above about 11%;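 further: 0% = median of compound wells on plate and 100% = full blocker control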
ADAM17 inh – ADAM17 inhibition, QFRET primary screen | recombinant ADAM17, EDANS/DABCYL FRET peptide cleavage | inhibition, % at 6.95 µM | hit rate 0.83% among 370,000 | AID 720648 | P78536;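 active means inhibition above the mean of compounds lying between control limits plus 3 SD, set per campaign, cut at about 8.5% in these data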;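 further: 0% = DMSO-only wells as the low control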
Target sequence (P78536 215-824 limits assumed): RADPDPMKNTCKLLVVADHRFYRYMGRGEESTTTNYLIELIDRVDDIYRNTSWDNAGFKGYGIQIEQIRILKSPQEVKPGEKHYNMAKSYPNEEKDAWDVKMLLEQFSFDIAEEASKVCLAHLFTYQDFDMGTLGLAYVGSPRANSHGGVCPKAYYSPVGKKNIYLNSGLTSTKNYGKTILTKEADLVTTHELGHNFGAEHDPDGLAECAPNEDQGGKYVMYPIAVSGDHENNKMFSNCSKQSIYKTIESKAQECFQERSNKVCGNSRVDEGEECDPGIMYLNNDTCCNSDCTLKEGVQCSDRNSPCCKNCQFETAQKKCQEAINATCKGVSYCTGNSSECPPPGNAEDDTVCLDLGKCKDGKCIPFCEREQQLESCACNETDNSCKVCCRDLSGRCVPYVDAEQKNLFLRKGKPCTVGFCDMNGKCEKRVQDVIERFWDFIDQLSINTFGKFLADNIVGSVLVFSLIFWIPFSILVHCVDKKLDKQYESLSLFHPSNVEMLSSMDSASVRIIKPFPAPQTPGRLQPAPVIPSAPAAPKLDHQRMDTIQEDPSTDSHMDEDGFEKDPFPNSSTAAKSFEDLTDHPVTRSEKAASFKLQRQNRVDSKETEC
Tb MetRS conf – confirmation of Trypanosoma brucei MetRS inhibitors. hit rate 93% among 1,400. T. brucei MetRS enzyme, luminescence (ATP depletion). shares compounds with TbMetRS inhib. inhibition, % at 11.9 µM; in the data active means inhibition above about 7%
Jurkat cytotox – kills Jurkat cells in T. brucei MetRS counterscreen; Jurkat cells viability, ATP luminescence; inhibition, % at 8.3 µM; shares compounds with TbMetRS inhib; hit rate 12% among 1,400; in the data active means inhibition above about 15%;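 further: 0% = vehicle and 100% = reference inhibitor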
TbMetRS FP orth – T. brucei MetRS inhibition, orthogonal assay; shares compounds with TbMetRS inhib; purified T. brucei MetRS, fluorescence polarization; inhibition, % at 11.9 µM; hit rate 44% among 1,400; AID 651607; in the data active means inhibition above about 17%;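 further: 0% = vehicle wells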
Active calls of the source: *; i = inactive; nt = no result given. An excerpt weighted towards active compounds, which were near 2.3% of everything screened.

SMILES	ADAM10 inh	PLCg1 inh	TbMetRS inhib	PLCb3 inh	ADAM17 inh	Tb MetRS conf	Jurkat cytotox	TbMetRS FP orth
COc1ccccc1CN1C[C@@H]2C[C@@H](c3[nH]c4c(C)cccc4c3C)N3CCC[C@@]23C1=O	5	-2	0	-7	-1	nt	nt	nt
Clc1ccc(-c2nnc(SCc3nc4ccccc4[nH]3)o2)c(Cl)c1	-30	-20	78*	-23	-12	101*	5	90*
C[C@H]1CN([C@@H](C)CO)C(=O)c2cc(Br)cnc2O[C@@H]1CN(C)C(=O)C1CCC1	-12	2	0	0	-2	nt	nt	nt
Cc1cc(C(=O)N2CCN(Cc3ccccc3)CC2)on1	3	2	0	5	2	nt	nt	nt
CN(CC(=O)Nc1cccc(F)c1)C(=O)c1ccc(-c2ccc(Cl)cc2)o1	11	-6	21*	-2	6	39*	-10	24*
Nc1nc2ccccc2n1CCOc1ccccc1Cl	12	2	67*	3	1	80*	8	44*
OCCNc1nc(Nc2cccc(O)c2)nc2ccccc12	4	-1	18*	-1	-1	44*	2	14
c1ccc2c(c1)[nH]c1nc(SCCN3CCOCC3)nnc12	-4	-5	0	-3	-6	nt	nt	nt
Clc1ccc(CN2C3=NCCN3c3ccccc32)cc1Cl	1	-6	7.4*	-1	-3	12*	16*	1
COc1ccccc1C(=O)N/C(=C\c1ccc2c(c1)OCO2)C(=O)NCCc1nc2ccccc2[nH]1	-2	-5	8.8*	-9	-3	16*	10	5
O=C(CSc1nnc2c(n1)[nH]c1ccc(F)cc12)NC1CC1	-3	3	0	1	0	nt	nt	nt
COc1cccc(CN=C2Nc3ccccc3CS2)c1	-5	1	6.1*	-2	-1	11*	13	3
CN(Cc1nc(-c2ccncc2)no1)S(=O)(=O)c1ccccc1	3	-1	-1	1	-7	nt	nt	nt
COC(=O)C1=C(C)N(Cc2cccc(C(F)(F)F)c2)C(=NCc2ccc3c(c2)OCO3)NC1c1ccc(Cl)cc1 (configuration not stated)	2	8	nt	5	8	nt	nt	nt
O=C(NCc1cccs1)c1cccc(Nc2nc3ccc(Br)cc3[nH]2)c1	14	-2	5.7*	-9	0	25*	1	22*
O=C(O)Cn1c(O)c(C=Nc2ccccc2)sc1=S	0	-7	0	-8	-6	nt	nt	nt
C=CCn1nnnc1SCC(=O)Nc1cccc(C(F)(F)F)c1	2	-1	0	-4	-5	nt	nt	nt
Cc1ccccc1C(=O)N(C)[C@H]1C[C@H]2c3[nH]c4ccccc4c3CCN2C(=O)[C@H]1[C@H](C)O	i	-208	31*	-281	-148	48*	4	18*
O=C(C=Cc1cccs1)c1ccc(Cl)s1	-16	1	0	-5	-5	nt	nt	nt
CC(=O)c1c(C)nc2ccc(Br)cc2c1-c1ccccc1	8	0	0	5	1	nt	nt	nt
COc1ccc(CNC(=O)CSc2nnc3c(n2)[nH]c2ccc(OC)cc23)cc1	0	1	7.6*	-3	0	35*	-1	22*
Nc1nc2ccccc2n1CCOc1ccc(Br)cc1	9	3	37*	0	1	51*	19*	34*
NC(=O)c1ccc(NC(=O)COC(=O)CCSc2ccccc2)cc1	-1	3	1	-6	-1	nt	nt	nt
COc1cccc(CNC(=O)CSc2nc3ccc(C)cc3[nH]2)c1	8	0	5.8*	-2	2	20*	-3	8
Cc1ccc(C)c(N2CCN(S(=O)(=O)c3ccc4[nH]c(=O)ccc4c3)CC2)c1	-7	-5	-1	-14	-2	nt	nt	nt
SMILES	ADAM10 inh	PLCg1 inh	TbMetRS inhib	PLCb3 inh	ADAM17 inh	Tb MetRS conf	Jurkat cytotox	TbMetRS FP orth
COc1cccc(CNC(=O)CSc2nnc3c(n2)[nH]c2ccc(C)cc23)c1	-1	3	19*	-1	0	79*	5	46*
O=C1/C(=C/c2c[nH]c3ccccc23)CCC/C1=C\c1c[nH]c2ccccc12	-15	-105	6.2*	-108	-5	7.5*	18*	18*
COc1ccc(NC(=O)CC2C(=O)N(C)C(=S)N2CCc2ccccc2)cc1 (configuration not stated)	12	4	50*	3	2	49*	5	25*
O=C(Nc1cccc(Oc2ccccc2)c1)C1Cc2c(-c3ccccc3)ccnc2O1 (configuration not stated)	4	-1	0	-10	1	nt	nt	nt
Cc1cccc(-c2cnc(C(O)c3ccc(-c4ccccc4)cc3)[nH]2)c1 (configuration not stated)	10	-2	0	-2	4	nt	nt	nt
Nc1cc(C(=O)OCC(=O)NCCNC(=O)COC(=O)c2ccc(Cl)c(N)c2)ccc1Cl	-27	-13	11*	-28	-7	30*	-2	8
OCC1(Cc2ccccc2Cl)CCN(C/C=C/c2ccccc2)CC1	5	2	7.2*	2	2	19*	5	4
O=C(Nc1ccc(C(=O)O)cc1)/C(=C\C=C\c1ccccc1)NC(=O)c1cccc(Br)c1	11	-1	12*	-9	8	20*	2	23*
NS(=O)(=O)c1ccc(CCNC(=O)CCCn2c(=O)[nH]c3ccc(Br)cc3c2=O)cc1	0	0	14*	-4	-4	22*	-7	13
Cc1cc2c(c(=O)n1Cc1ccccn1)C(c1ccc3c(c1)OCO3)C(C#N)=C(N)O2 (configuration not stated)	1	-2	14*	1	-3	4	-10	3
FC(F)(F)c1ccc(C2[C@H]3CN(Cc4ccc(-c5ccccc5)cc4)[C@H](c4ccccc4)C34CC2(c2ccccc2)C4)cc1 (some centres not stated)	5	0	nt	3	1	nt	nt	nt
COCCn1c(SCC(=O)N2CCC(C)CC2)nc2c(c1=O)SCC2	-12	5	0	-9	0	nt	nt	nt
Cc1ccc(NC(=O)C(C)c2cccc(C(=O)c3ccccc3)c2)cc1O (configuration not stated)	8	-1	84*	-4	5	99*	33*	78*
CCN(CC(=O)NCCc1ccc(S(N)(=O)=O)cc1)Cc1ccccc1	-15	0	0	-7	-2	nt	nt	nt
O=C(COc1ccccc1Cl)NNC(=O)c1ccc(-n2cncn2)c([N+](=O)[O-])c1	-2	-1	13*	-7	0	43*	-4	21*
CC(C)(C)C(=O)N1CCC[C@]2(CC[C@H](CCC#N)O2)C1	-7	0	nt	-2	-2	nt	nt	nt
Cc1ccc(C2CC2C(=O)NNC(=S)Nc2cccc(C)c2)cc1 (configuration not stated)	9	-2	0	1	5	nt	nt	nt
